Laboratory results as given in publication PMC12479363 (Nature Immunology, 2025).
Structures can show the parent of a compound that is named as a salt. No end group written: not given here. *: point of attachment. Biotin = O=C1N[C@H]2[C@H](CS[C@H]2CCCCC(=O)*)N1; Ahx = NCCCCCC(=O)O

Experiments:
[1] = system: LPS-induced sepsis in mice; experiment: Low-dose LPS; type: in vivo, mouse; conditions: for plasma IL-1β levels: mild sepsis, at 24 h, vs saline, n = 10
Summary of the method: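 C57BL/6J and Gsdmd−/− mice (8–10 weeks, 50:50 female:male) were randomized, unblinded, and given LPS (O55:B5) 15 mg per kg i.p. At 16 h they received saline or test peptide 1 mg per kg i.v. Blood AST, BUN, ALT and CK were measured at day 2 (n = 6). Plasma IL-1β was measured by ELISA (n = 10).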

[2] = system: LPS-induced sepsis in mice; experiment: Moderate LPS; type: in vivo, mouse; conditions: at 6 h, n = 10; for plasma IL-1β levels: vs saline
Summary of the method: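 Sepsis was induced in wild-type mice (8–10 weeks, mixed sex) with LPS (O55:B5) 25 mg per kg i.p. At 5 h after LPS they received saline or test peptide 2 mg per kg i.v. Reference pore inhibitors were given i.p. Plasma IL-1β was measured by ELISA every 3 h up to 48 h.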

[3] = system: LPS-induced sepsis in mice; experiment: Severe LPS; type: in vivo, mouse; conditions: at 5 h, n = 10; for plasma IL-1β levels: vs saline
human blood leukocytes = experiment: Pyroptosis in human whole blood; type: cell-based; conditions: DSF vs PBS, LPS + nigericin-treated blood, 1 h
BMDMs = experiment: Cell membrane repair: CHMP4–GFP puncta and Annexin V; type: cell-based, mouse; conditions: 2 mM EDTA + 15 µM SK56, LPS + nigericin
[4] = target: T1, pyroptotic cytomembranes, which contain GSDMD-NT pores (Homo sapiens, UniProt P57764); experiment: Biolayer interferometry, pyroptotic cytomembranes; type: binding
T1 sequence (P57764 1-275 limits assumed): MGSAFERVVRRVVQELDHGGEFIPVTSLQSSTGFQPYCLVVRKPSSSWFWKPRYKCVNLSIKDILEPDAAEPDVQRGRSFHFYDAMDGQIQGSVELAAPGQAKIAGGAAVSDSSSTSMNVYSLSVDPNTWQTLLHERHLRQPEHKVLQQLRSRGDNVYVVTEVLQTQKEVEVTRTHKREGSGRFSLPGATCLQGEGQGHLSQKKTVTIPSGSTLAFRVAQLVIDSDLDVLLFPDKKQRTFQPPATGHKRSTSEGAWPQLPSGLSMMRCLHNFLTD

Row | Molecule | plasma IL-1β levels [1] | organ damage markers in the plasma [2] | plasma IL-1β levels [2] | organ damage markers in the plasma [3] | plasma IL-1β levels [3] | secretion of IL-1β and IL-18 (human blood leukocytes) | proportion of Annexin V+ BMDMs (BMDMs) | blood biochemical markers (AST, BUN, ALT and CK) ([1]; LPS 15 mg/kg, treatment at 16 h, day 2, vs saline-treated WT mice, n = 6) | Kd [4]
1 | COC(=O)/C=C/C(=O)OC [DMF, dimethyl fumarate] | reduced plasma IL-1β levels | lowered levels of organ damage markers | reduced plasma IL-1β levels | lowered levels of organ damage markers | reduced plasma IL-1β levels |  |  |  | 
2 | CCN(CC)C(=S)SSC(=S)N(CC)CC [DSF, disulfiram] | reduced plasma IL-1β levels |  | reduced plasma IL-1β levels | failed to suppress BUN but inhibited the other three organ damage markers | reduced plasma IL-1β levels | completely blocked |  |  | 
3 | O=C(O)CN(CCN(CC(=O)O)CC(=O)O)CC(=O)O [EDTA] |  |  |  |  |  |  | restored the proportion of Annexin V^+ BMDMs to the level seen in BMDMs without SK56 treatment |  | 
4 | COc1nccnc1NS(=O)(=O)c1ccc(NC(=O)/C=C/c2ccc([N+](=O)[O-])s2)cc1 [NSA, necrosulfonamide] |  | lowered levels of organ damage markers |  | lowered levels of organ damage markers | had no effect |  |  | inhibited AST, BUN, ALT and CK | 
5 | {Biotin-Ahx-Ahx}-SLEEFAKRVVEELVKEFNLDKRQESYLEMSALIQAQMGISERIIEIVLRHAAQTLK [Biotinylated SK56] |  |  |  |  |  |  |  |  | 10.9 nM
